These results are taken from the array DNA melting data of Ke et al. (doi:10.1101/2024.01.08.574731).

A short description of data set [1]: folding enthalpy; higher = less favourable; fluorescence melt of hairpins on a sequencing array, two-state fit. To be noted: sodium 0.088 M. The essentials:
(§1)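 Hairpins were imaged by Cy3 fluorescence on a sequenced MiSeq flow cell with annealed Cy3 and quencher oligos, in 50 mM Na-HEPES pH 8.0, 25 mM NaCl, in 2.5 °C steps up to 60 °C. Bootstrapped two-state fits of normalised signals gave melting temperature and folding enthalpy. Four replicates were combined by inverse variance, and fitted temperatures were raised by 9.35 °C to match UV melts.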

Data set [2] in a line: melting temperature; fluorescence melt of hairpins on a sequencing array, two-state fit, raised by 9.35 °C to match UV melts. Particulars: sodium 0.088 M. The essentials: as §1

GATCCAATCTTGGATC ((((((....)))))): the folding enthalpy in data set [1] is -138 kJ/mol. Further, in data set [2], the Tm stood at 54.3 °C.
GGCGTCCGAAAGGAGGCC (((.(((....))).))): in data set [1], the folding enthalpy was -113 kJ/mol. In data set [2], the Tm was 69.1 °C.
Regarding GATCGGTCGCCCGATC ((((((....)))))), the folding enthalpy in data set [1] was -228 kJ/mol. In data set [2], the Tm stood at 57.4 °C.
The like results for GCATTCGGAAACGAGTGC (((.(((....))).))) were, in that order, -195 kJ/mol and 53 °C.
Consider GTAACGCGAAAGCGATAC (((.(((....))).))), for which the folding enthalpy in data set [1] was -101 kJ/mol. Also, in data set [2], the Tm stood at 51 °C.
The corresponding values for GCTGGGCGAAAGCAGAGC (((..((....))..))) are -82.9 kJ/mol and 49.5 °C.
Turning to GATCTGGCACAGATC ((((((...)))))), the folding enthalpy in data set [1] was -162 kJ/mol. Besides, the Tm in data set [2] stood at 58.4 °C.
Consider GGAGTCGCGAAAGCGTCC (((..(((....)))))), for which the folding enthalpy in data set [1] is -51.4 kJ/mol. Also, the Tm in data set [2] is 34.1 °C.
Regarding GCAACGGGAAACCGCTAC (.(.(((....))).).), the folding enthalpy in data set [1] was -39.3 kJ/mol. For the same sequence, in data set [2], the Tm came to 28.3 °C.
The like results for GTCACAGGAAACTGTGAC (((((((....))))))) were, in that order, -177 kJ/mol and 66.8 °C.
The like results for CGGTCGCGGAAACGCCCG (((..(((....)))))) were, in that order, -87.4 kJ/mol and 47.1 °C.
With GCGTGGGCACGC ((((....)))), in data set [1], the folding enthalpy was -103 kJ/mol. For the same sequence, in data set [2], the Tm came to 57.3 °C.
On to GCAAACGAAAGTTATTGC ((((((....)))..))), for which the folding enthalpy in data set [1] is -77.5 kJ/mol. Moreover, the Tm in data set [2] is 31.7 °C.
The like results for GGCGGAGGAAACTCCGTC (.(((((....))))).) were, in that order, -107 kJ/mol and 61.2 °C.
For the sequence GGACATGGAAACATGTCC (((((((....))))))), in data set [1], the folding enthalpy is -187 kJ/mol. Moreover, the Tm in data set [2] turned out to be 64.7 °C.
The corresponding values for GACTCCGAAAGGATGTC ((((((....))).))) are -128 kJ/mol and 51 °C.
Take GCGTCGCGAAAGCAAGGC ((.(.((....)).).)): the folding enthalpy in data set [1] is -71.4 kJ/mol. Besides, the Tm in data set [2] turned out to be 43.8 °C.
The like results for GCATCCGAAAGGAATTGC ((((((....)))..))) were, in that order, -84.6 kJ/mol and 36.9 °C.
For GAGGGACGAAAGTCGCTC (((.(((....))).))), the folding enthalpy in data set [1] was -144 kJ/mol. The Tm in data set [2] was found to be 65.6 °C.
Regarding GGAAATCGAAAGATCTCC (((.(((....))).))), in data set [1], the folding enthalpy was -109 kJ/mol. In addition, in data set [2], the Tm is 34.9 °C.
Regarding GTCTTCGAAAGAACAGAC ((((((....)))..))), in data set [1], the folding enthalpy is -69.3 kJ/mol. Further, in data set [2], the Tm was found to be 28.3 °C.
The like results for GCCTCGTCGAAAGACGGC (((..(((....)))))) were, in that order, -33.6 kJ/mol and 49.6 °C.
Take GAAGACGAAAGTCGCTTC ((((((....)))..))): the folding enthalpy in data set [1] was -94.5 kJ/mol. In addition, in data set [2], the Tm was determined as 47.1 °C.
The like results for GGTATGGCGAAAGCCACC (((..(((....)))))) were, in that order, -35.8 kJ/mol and 38.9 °C.
Take GACACCGAAAGGTAAGTC ((((((....)))..))): the folding enthalpy in data set [1] was -84.6 kJ/mol. For the same sequence, the Tm in data set [2] was determined as 38.5 °C.
Turning to GATCTACCAGTAGATC ((((((....)))))), the folding enthalpy in data set [1] was -136 kJ/mol. The Tm in data set [2] was 48.9 °C.
CGCGGATAGTTCCGCG ((((((....)))))): in data set [1], the folding enthalpy is -148 kJ/mol. The Tm in data set [2] was 68.5 °C.
Regarding GATCCATGTATGGATC ((((((....)))))), the folding enthalpy in data set [1] is -178 kJ/mol. In addition, the Tm in data set [2] was 58 °C.
On to GGTGAACGAAAGTTAACC (((.(((....))).))), for which the folding enthalpy in data set [1] is -143 kJ/mol. The Tm in data set [2] was 49.2 °C.
The like results for GATCGGGTACCGATC ((((((...)))))) were, in that order, -187 kJ/mol and 67.5 °C.
The like results for CGTACCCGGAAACGGACG (((..(((....)))))) were, in that order, -51.6 kJ/mol and 31.8 °C.
For the sequence GAAGCCGAAAGGCCATTC ((((((....)))..))), the folding enthalpy in data set [1] is -37.5 kJ/mol. In addition, the Tm in data set [2] came out at 28 °C.
With GCTGTCGCGAAAGCGAGC (((..(((....)))))), the folding enthalpy in data set [1] is -36.6 kJ/mol. Further, in data set [2], the Tm was 41.8 °C.
As for GTGGTCGAAAGACGTCAC ((((((....)))..))), the folding enthalpy in data set [1] is -56.4 kJ/mol. For the same sequence, in data set [2], the Tm turned out to be 36.2 °C.
With GATCCGTGTCCGGATC ((((((....)))))), the folding enthalpy in data set [1] is -142 kJ/mol. The Tm in data set [2] came out at 57.5 °C.
The corresponding values for GATCGTATGACGATC ((((((...)))))) are -142 kJ/mol and 55.6 °C.
For GCTAGCGAAAGCTAGAGC ((((((....)))..))), the folding enthalpy in data set [1] was -55.4 kJ/mol. Also, in data set [2], the Tm amounted to 55 °C.
Turning to GGAAGTGAAAACTTCC ((((((....)))))), in data set [1], the folding enthalpy is -156 kJ/mol. Moreover, in data set [2], the Tm was 56.4 °C.
The corresponding values for GATCCCATAGGGATC ((((((...)))))) are -155 kJ/mol and 67 °C.
Turning to GATCGCAAACGCGATC ((((((....)))))), the folding enthalpy in data set [1] is -176 kJ/mol. The Tm in data set [2] is 64.8 °C.
The corresponding values for GATCCCTTAGGGATC ((((((...)))))) are -160 kJ/mol and 66.1 °C.
With GCGCCTCGAAAGAGCCGC (((.(((....))).))), the folding enthalpy in data set [1] is -158 kJ/mol. In addition, the Tm in data set [2] came to 52.2 °C.
Consider GTGCTGTCGAAAGACCAC (((..(((....)))))), for which the folding enthalpy in data set [1] is -54.7 kJ/mol. Also, the Tm in data set [2] is 45.4 °C.
For GATCCAACGTGGATC ((((((...)))))), the folding enthalpy in data set [1] was -133 kJ/mol. Besides, the Tm in data set [2] stood at 49.2 °C.
The corresponding values for GGTCTGGCGAAAGCCACC (((..(((....)))))) are -31.2 kJ/mol and 27.1 °C.
With GCGTCCGGAAACAGACGC (((((.(....).))))), in data set [1], the folding enthalpy was -151 kJ/mol. For the same sequence, the Tm in data set [2] was determined as 54 °C.
For GATCAAAAGCTTGATC ((((((....)))))), in data set [1], the folding enthalpy is -107 kJ/mol. Moreover, in data set [2], the Tm was 38 °C.
Regarding GTGCTCGAAAGAGAACAC ((((((....)))..))), in data set [1], the folding enthalpy is -82 kJ/mol. In data set [2], the Tm stood at 44.5 °C.
Take GACGCCGAAAGGCCGGTC ((((((....)))..))): the folding enthalpy in data set [1] is -62.9 kJ/mol. In data set [2], the Tm turned out to be 42.6 °C.
The like results for GCCAGGCGAAAGCCATGC ((..(((....)))..)) were, in that order, -57.1 kJ/mol and 42.3 °C.
With GTTTGTGGAAACGCAAAC (((((.(....).))))), the folding enthalpy in data set [1] was -151 kJ/mol. In data set [2], the Tm amounted to 48.4 °C.
Take GACTACGAAAGTAAAGTC ((((((....)))..))): the folding enthalpy in data set [1] was -97.5 kJ/mol. Further, the Tm in data set [2] turned out to be 36.5 °C.
The corresponding values for GTATCTGGAAACGGATAC (((((.(....).))))) are -159 kJ/mol and 44.8 °C.
Consider GATCACTCTGTGATC ((((((...)))))), for which the folding enthalpy in data set [1] is -150 kJ/mol. The Tm in data set [2] came out at 61.6 °C.
For the sequence GCTTGGCGAAAGCGAGGC ((.(.((....)).).)), the folding enthalpy in data set [1] was -64.1 kJ/mol. The Tm in data set [2] worked out at 43.3 °C.
